Source: ChEMBL document CHEMBL4334444, “Studies of Jatrogossone A as a Reactive Oxygen Species Inducer in Cancer Cellular Models” (J Nat Prod, 2019)
Activity calls are given as the source filed them.

Assays:
U2OS [1] = assay: Induction of ROS generation in human U2OS cells at 30 uM incubated for 1 hr by CellROX green reagent based fluorescence assay; format: functional, cell-based
Outline: (§1)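 CellROX green assay in MCF-7 or U2OS cells. Cells were exposed to test compound for 1 h at 37 °C alongside 0.5% DMSO (negative control) and menadione 10–30 μM (positive control), with or without NAC (50–500 μM) as scavenger. CellROX was then added at 5 μM final for 30 min. Cells were PBS-washed, fixed in 4% paraformaldehyde for 15 min, and fluorescence read at 535 nm.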

HMEC = assay: Cytotoxicity against human HMEC cells assessed as reduction in cell viability at 0.1 to 250 uM by CellTiter-Glo assay; format: cell-based
Outline: (§2)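 CellTiter-Glo luminescent viability readout. Cells kept at 37 °C under 5% CO2. HMEC primary cells grown in basal medium with growth kit; leukemia lines and murine BCR-ABL (WT, Bax/Bak DKO) cultured per earlier description. Positive controls: staurosporine 25 μM, gambogic acid 10 μM, a toxic quinoline. At least two biological replicates in technical triplicate; luminescence normalized to untreated controls; EC50 computed.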

U2OS [2] = assay: Induction of mito-phagy in human U2OS cells transfected with mKeima-Red-Mito-7 at 1.25 to 2.5 uM incubated for 8 hrs by confocal scanning microscopic method; format: functional, cell-based
Outline: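 U2OS stably expressing mKeima-Red-Mito-7 (G418 250 μg/mL selection, flow-sorted) were plated at 40 000 cells per well and incubated overnight. Cells were treated 8 h at 37 °C; DMSO 0.5% served as negative control. Live cells were imaged by confocal microscopy at 60×. Mitophagy was scored as the ratio of mitophagy-event fluorescence to cytoplasmic mitochondrial fluorescence. Values are mean and SD of at least three experiments.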

KOPN-8 [3] = assay: Upregulation of Trx expression in human KOPN8 at 10 uM after 3 to 6 hrs by Western blot analysis; format: functional, cell-based
Outline: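 Western blot of KOPN-8 or MCF-7 lysates, 30 μg protein per lane on 4–12% Bis-Tris SDS-PAGE and transferred to nitrocellulose. Blots were probed with an oxidative stress defense antibody cocktail (catalase, SOD1, Trx, smooth muscle actin) and tubulin, and detected with IR-dye secondaries on a LI-COR Odyssey.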

U2OS [4] = assay: Induction of ROS generation in human U2OS cells at 30 uM incubated for 1 hr in presence of NAC by CellROX green reagent based fluorescence assay; format: functional, cell-based; outline: as §1
MCF7 [5] = assay: Induction of ROS generation in human MCF7 cells at 30 uM incubated for 1 hr by CellROX green reagent based fluorescence assay; format: functional, cell-based
Outline: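 CellROX green ROS assay: cells exposed 1 h at 37 °C (30 μM) with DMSO 0.5% (v/v) negative control, menadione 10 μM positive control, ± NAC (100 μM per figure legend). CellROX green added at 5 μM final, 30 min more; washed, fixed in 4% paraformaldehyde 15 min, fluorescence read at 485 ex/535 em. Mean and SD of at least three experiments; two-way ANOVA.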

MCF7 [6] = assay: Induction of apoptosis in human MCF7 cells assessed as decrease in caspase 3/7 level after 3 to 24 hrs by Western blot analysis; format: functional, cell-based
Outline: (§3)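 Western blot of KOPN-8 and MCF-7 lysates made in RIPA-type buffer (Tris pH 7.5, Triton X-100, deoxycholate, SDS) with protease and phosphatase inhibitors. 30 μg protein per lane was run on 4–12% Bis-Tris SDS-PAGE and transferred to nitrocellulose. Blots were probed for cleaved caspase-7 and PARP-1 and detected with IR-dye secondaries. Menadione served as positive control: 10 μM in KOPN-8, 30 μM in MCF-7. Blots are representative of three independent experiments.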

MCF7 [7] = assay: Induction of ROS generation in human MCF7 cells at 30 uM incubated for 1 hr in presence of NAC by CellROX green reagent based fluorescence assay; format: functional, cell-based; outline: as §1
MCF7 [8] = assay: Induction of mitochondrial membrane potential loss in human MCF7 cells at 4 uM after 24 to 48 hrs by TMRM staining based flow cytometric analysis; format: functional, cell-based
Outline: (§4)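 TMRM flow cytometry. KOPN-8 (4 × 10^4 or 5 × 10^5 per well) or MCF-7 (2 × 10^4 or 2 × 10^5 per well) were seeded 24 h, then treated 24–48 h. FCCP 10 μM was added 10 min before staining as positive control. Cells were stained with TMRM 100 nM for 0.5 h, then PBS-washed, resuspended in PBS with 1% FBS and analysed by flow cytometry; DAPI flagged compromised cells.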

KOPN-8 [9] = assay: Induction of apoptosis in human KOPN8 cells assessed as decrease in caspase 3/7 level after 3 to 24 hrs by Western blot analysis; format: functional, cell-based; outline: as §3
KOPN-8 [10] = assay: Induction of cell death in human KOPN8 cells at 4 to 10 uM after 24 hrs; format: functional, cell-based
KOPN-8 [11] = assay: Induction of mitochondrial membrane potential loss in human KOPN8 cells at 4 uM after 24 hrs by TMRM staining based flow cytometric analysis; format: functional, cell-based; outline: as §4
KOPN-8 [12] = assay: Induction of mitochondrial membrane potential loss in human KOPN8 cells at 30 uM by TMRM staining based flow cytometric analysis; format: functional, cell-based; conditions: TDE = time-dependent effect; outline: as §4
MCF7 [13] = assay: Induction of apoptosis in human MCF7 cells assessed as increase in cleaved PARP 1 level at 1 to 10 uM after 3 hrs by Western blot analysis; format: functional, cell-based; outline: as §3
SEM cells = assay: Antiproliferative activity against human SEM cells assessed as reduction in cell viability at 1 to 10 uM by CellTiter-Glo assay; format: functional, cell-based; outline: as §2
B-ALL [14] = assay: Cytotoxicity against BCR-ABL p185-positive mouse B-ALL cells overexpressing human BFL-1 assessed as inhibition of cell viability after 24 hrs by AnnexinV-FITC/propidium iodide staining based flow cytometric analysis; format: functional
[15] = Half life in human liver microsomes; format: ADME, Microsome
MDA-MB-231 = assay: Antiproliferative activity against human MDA-MB-231 cells assessed as reduction in cell viability at >10 uM after 48 hrs by propidium iodide staining based fluorescence assay; format: functional
Outline: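 MDA-MB-231 and SUM149 seeded at 6 × 10^4 to 2 × 10^5 cells/well, cultured 24 h, then exposed for 48 h. Cells fixed in cold methanol, stained with 0.4% propidium iodide, fluorescence imaged. Viability expressed as percent surviving cells relative to vehicle wells.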

B-ALL [16] = assay: Cytotoxicity against BCR-ABL p185- positive mouse B-ALL cells overexpressing human BCL-xL assessed as inhibition of cell viability after 24 hrs by AnnexinV-FITC/propidium iodide staining based flow cytometric analysis; format: functional
B-ALL [17] = assay: Antiproliferative activity against mouse B-ALL cells expressing wild type BCR-ABL assessed as reduction in cell viability at 1 to 10 uM by CellTiter-Glo assay; format: functional, cell-based; outline: as §2
KOPN-8 [18] = assay: Induction of mitochondrial membrane potential loss in human KOPN8 cells at 1 to 3 uM after 24 to 48 hrs by TMRM staining based flow cytometric analysis; format: functional, cell-based; outline: as §4
[19] = Stability in CH3CN assessed as micheal adduct formation by measuring intact compound incubated for 16 hrs in presence of glutathione by LC-MS analysis; format: physicochemical
KOPN-8 [20] = assay: Induction of mitochondrial membrane potential loss in human KOPN8 cells at 10 uM after 24 to 48 hrs by TMRM staining based flow cytometric analysis; format: functional, cell-based; outline: as §4

CC1=C2CC(C)(C)/C=C/C(=O)/C(C)=C\C3=C[C@H](C)C[C@]3(O2)C1=O [JATROPHONE]
Toxic: Activity (HMEC)
inactive: Activity (KOPN-8 [3]) | Activity (U2OS [4]) | Activity (MCF7 [7]) | Activity (MCF7 [8])
active: Activity (U2OS [1]) | Activity (U2OS [2]) | Activity (MCF7 [5]) | Activity (MCF7 [6]) Dose-dependent effect | Activity (KOPN-8 [9]) Dose-dependent effect | Activity (KOPN-8 [10]) | Activity (KOPN-8 [11]) | Activity (KOPN-8 [12]) Tde | Activity (MCF7 [13])

CC(=O)O[C@H]1/C2=C/[C@@H](C)C(=O)C[C@H]3[C@@H](/C=C(\C)C(=O)[C@H]2C[C@H]1C)C3(C)C
4.26 µM: IC50 (B-ALL [14])
inactive: Activity (U2OS [4]) | Activity (MCF7 [7]) | Activity (KOPN-8 [20])
active: Activity (U2OS [1]) | Activity (U2OS [2]) | inhibition (SEM cells) | inhibition (MDA-MB-231) | Activity (MCF7 [5]) | Activity (MCF7 [6]) Dose-dependent effect | inhibition (B-ALL [17]) | Activity (KOPN-8 [9]) Dose-dependent effect | Activity (KOPN-8 [18]) | Activity (KOPN-8 [12]) Tde
Stable: Stability [19]
23.8 µM: IC50 (B-ALL [16])
31 min: half-life [15]
